Activity calls are given as the source filed them. The rule behind the calls is not given here.
How the values were obtained:
[1] = Inhibition of West Nile virus NS2B-NS3 serine protease preincubated for 1 hr before addition of Pyr-RTKR-AMC fluorogenic substrate by measuring fluorescence every 45 seconds for 1 hr by fluorescence assay
How it was run: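 WNV NS2B/NS3 protease (20 nM) preincubated with varying inhibitor concentrations 1 h at 25 °C in pH 8.0 buffer (10 mM Tris–HCl, 1 mM CHAPS, 20% v/v glycerol). Pyr-RTKR-AMC added to 20 μM final. Fluorescence (ex 355/em 460 nm) read at 37 °C every 45 s for 1 h. Duplicates. IC50 from sigmoidal fit of initial velocity vs log[inhibitor]. Nona-D-Arg-NH2 as positive control.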

[2] = Competitive inhibition of West Nile virus NS2B-NS3 serine protease assessed as rate of Pyr-RTKR-AMC hydrolysis every 45 seconds for 1 hr by Lineweaver-Burk plot analysis
How it was run: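 Inhibitor at 0, 5, 10, 20, 40 and 70 μM preincubated with protease (20 nM) 1 h at 25 °C, pH 8.0 (10 mM Tris–HCl, 1 mM CHAPS, 20% v/v glycerol). Pyr-RTKR-AMC then added at 10–500 μM (seven levels). Hydrolysis followed at 37 °C, ex 355/em 460 nm. Ki from non-linear regression with a competitive inhibition model, alongside a 1/V vs 1/S plot.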

[3] = molecular target: Prothrombin (Homo sapiens) (UniProt P00734); assay: Inhibition of thrombin assessed as fluorescence intensity at 100 uM pretreated for 1 hr before substrate addition measured every 45 seconds for 1 hr
How it was run: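 Assay run with a commercial AFC thrombin kit. Thrombin (40 nM) incubated with inhibitor 1 h at 25 °C in kit reaction buffer, then AFC substrate added. Fluorescence (ex 380/em 500 nm) read at 25 °C. NAPAP served as positive control.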

N=C(N)NCCNC(=O)[C@H](CCCCN)NC(=O)[C@H](CCCCN)NC(=O)Cc1ccc(-c2ccccc2)cc1
IC50 [1]: > 100 µM

N=C(N)NC/C=C/CNC(=O)[C@H](CCCCN)NC(=O)[C@H](CCCCN)NC(=O)Cc1ccc(-c2ccccc2)cc1
IC50 [1]: 61.2 µM

N=C(N)NC[C@H]1CCN(C(=O)[C@H](CCCCN)NC(=O)[C@H](CCCCN)NC(=O)Cc2ccc(-c3ccccc3)cc2)C1
IC50 [1]: > 100 µM

N=C(N)NCCCCCNC(=O)[C@H](CCCCN)NC(=O)[C@H](CCCCN)NC(=O)Cc1ccc(-c2ccccc2)cc1
IC50 [1]: > 100 µM

N=C(N)NC1CCC(NC(=O)[C@H](CCCCN)NC(=O)[C@H](CCCCN)NC(=O)Cc2ccc(-c3ccccc3)cc2)CC1 (stereo partly drawn)
IC50 [1]: > 100 µM

N=C(N)NCC1CCN(C(=O)[C@H](CCCCN)NC(=O)[C@H](CCCCN)NC(=O)Cc2ccc(-c3ccccc3)cc2)CC1
IC50 [1]: > 100 µM

N=C(N)NC[C@@H]1CCN(C(=O)[C@H](CCCCN)NC(=O)[C@H](CCCCN)NC(=O)Cc2ccc(-c3ccccc3)cc2)C1
IC50 [1]: 20 µM

N=C(N)NCCCCNC(=O)[C@H](CCCCN)NC(=O)[C@H](CCCCN)NC(=O)Cc1ccc(-c2ccccc2)cc1
Ki [2]: 2.05 µM | Activity [3]: inactive | IC50 [1]: 4.7 µM

CC(=O)N[C@@H](CCCCN)C(=O)N[C@@H](CCCCN)C(=O)NCCCCNC(=N)N
Activity [3]: inactive | IC50 [1]: 18.2 µM

N=C(N)NCCCNC(=O)[C@H](CCCCN)NC(=O)[C@H](CCCCN)NC(=O)Cc1ccc(-c2ccccc2)cc1
IC50 [1]: > 100 µM

— ChEMBL document CHEMBL1795310, “Novel agmatine and agmatine-like peptidomimetic inhibitors of the West Nile virus NS2B/NS3 serine protease” (Eur J Med Chem, 2011)
